# Measurements from ChEMBL document CHEMBL3400136, “Design and synthesis of new potassium channel activators derived from the ring opening of diazoxide: study of their vasodilatory effect, stimulation of elastin synthesis and inhibitory effect on insulin release” (Bioorg Med Chem, 2015).
# The source made the active and inactive calls. The rule behind the calls is not given here.
# What was measured:
# Rattus norvegicus [1] = species on record: Rattus norvegicus; test: Activation of ATP-sensitive potassium channel in Wistar rat pancreatic islets assessed as inhibition of 16.7 mM of glucose-induced insulin secretion by measuring residual insulin secretion at 10 uM after 90 mins relative to control
# Outline: (§1)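 Islets from adult fed Wistar rats, groups of 10. Preincubated 30 min at 37 °C in bicarbonate salt medium with 2.8 mM glucose and 0.5% dialysed albumin, gassed O2/CO2 95:5. Then 90 min at 37 °C in same medium with 16.7 mM glucose plus drug. Insulin by radioimmunoassay against rat insulin standard, expressed as % of drug-free 16.7 mM glucose control.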
# Homo sapiens [2] = species on record: Homo sapiens; test: Activation of ATP-sensitive potassium channel in vascular smooth muscle cells (unknown origin) assessed as increase in elastin production at 100 uM after 48 hrs by ELISA
# Outline: (§2)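 Primary aortic smooth muscle cells serum-starved overnight in 1% FCS-DMEM, seeded 25,000 cells/well and adhered overnight. Compounds in DMSO (final <1%) for 48 h, some wells with 10 µM glibenclamide throughout. Controls were DMSO alone, 1 mM minoxidil in water, or diazoxide. Cells fixed in 4% paraformaldehyde, extracellular elastin by anti-elastin ELISA with HRP secondary, read by absorbance. n = 3–4 from different cultures; ANOVA.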
# Thoracic aorta [3] = test: Vasorelaxant activity in Wistar rat thoracic aortic ring assessed as inhibition of 80 mM KCl-induced contraction; assay type: functional, tissue-based
# Outline: (§3)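 Thoracic aorta rings (2–3 mm) from adult Wistar rats, held at 1.5 g tension in Krebs-type solution pH 7.36, 37 °C, O2/CO2 95:5. After 60 min equilibration, contracted with 30 or 80 mM KCl, some with 10 µM glibenclamide. Cumulative drug additions to maximal relaxation; isometric tension by force transducer. Relaxation as % of KCl contraction; EC50 from concentration-response curves; mean ± sem, n experiments.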
# Rattus norvegicus [4] = species on record: Rattus norvegicus; test: Activation of ATP-sensitive potassium channel in Wistar rat pancreatic islets assessed as inhibition of 16.7 mM of glucose-induced insulin secretion by measuring residual insulin secretion at 50 uM after 90 mins relative to control; outline: as §1
# Thoracic aorta [5] = test: Vasorelaxant activity in Wistar rat thoracic aortic ring assessed as inhibition of KCl-induced contraction in presence of glibenclamide; assay type: functional, tissue-based; outline: as §3
# Homo sapiens [6] = species on record: Homo sapiens; test: Activation of ATP-sensitive potassium channel in vascular smooth muscle cells (unknown origin) assessed as increase in elastin production after 48 hrs by ELISA; outline: as §2
# Homo sapiens [7] = species on record: Homo sapiens; test: Activation of ATP-sensitive potassium channel in vascular smooth muscle cells (unknown origin) assessed as increase in elastin production at 100 uM after 48 hrs by ELISA
# Thoracic aorta [8] = test: Vasorelaxant activity in Wistar rat endothelium thoracic aortic ring assessed as inhibition of 30 mM KCl-induced contraction; assay type: functional, tissue-based
# Outline: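 Rings from adult Wistar rat thoracic aorta, with or without endothelium, under 1.5 g tension in oxygenated physiological solution at 37 °C, pH 7.36. Contraction by 30 mM KCl after 60 min equilibration, then cumulative drug to maximal relaxation. EC50 = concentration giving 50% relaxation of KCl contraction; mean ± sem.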
# Homo sapiens [9] = species on record: Homo sapiens; test: Activation of ATP-sensitive potassium channel in vascular smooth muscle cells (unknown origin) assessed as increase in elastin production at 10 to 100 uM after 48 hrs by ELISA in presence of glibenclamide; outline: as §2
# Thoracic aorta [10] = test: Vasorelaxant activity in Wistar rat thoracic aortic ring assessed as inhibition of 30 mM KCl-induced contraction; assay type: functional, tissue-based; outline: as §3
# [11] = Dissociation constant, pKa of the compound by UV-Visible spctrophotometry; assay type: physicochemical
# Outline: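 UV–visible spectra recorded at ambient temperature in borate and phosphate buffers from pH 3 to 10, using neutral and ionic species references in 0.1 N HCl and 0.1 N NaOH. Exact pH measured for each spectrum. pKa calculated by the Albert–Serjeant formula.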
# Homo sapiens [12] = species on record: Homo sapiens; test: Activation of ATP-sensitive potassium channel in vascular smooth muscle cells (unknown origin) assessed as increase in elastin production at 10 to 20 uM after 48 hrs by ELISA; outline: as §2
# Rattus norvegicus [13] = test: Activation of ATP-sensitive potassium channel in Wistar albino rat assessed as effect on blood glucose at 50 mg/kg, po; assay type: functional, organism-based; set-up: dose 50 mg/kg
# Outline: (§4)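 Adult fed Wistar albino rats, conscious, free access to water and standard pellet diet, held in a small cabinet from 60 min before sampling. Single oral dose in DMSO (0.2 mL) at time zero; controls got DMSO alone. Tail blood drop at 0, 1, 2, 3 and 4 h, glucose by reagent strip and glucometer. Mean ± sem, n = 3 rats.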
# Rattus norvegicus [14] = test: Hypoglycemic effect in Wistar albino rat assessed as effect on blood glucose at 0.25 mg/kg, po; assay type: functional, organism-based; set-up: dose 0.25 mg/kg; outline: as §4
# Homo sapiens [15] = species on record: Homo sapiens; test: Activation of ATP-sensitive potassium channel in vascular smooth muscle cells (unknown origin) assessed as increase in elastin production at 10 to 100 uM after 48 hrs by ELISA; outline: as §2
# Rattus norvegicus [16] = test: Hyperglycemic effect in Wistar albino rat assessed as effect on blood glucose at 50 mg/kg, po; assay type: functional, organism-based; set-up: dose 50 mg/kg; outline: as §4
# Homo sapiens [17] = species on record: Homo sapiens; test: Activation of ATP-sensitive potassium channel in vascular smooth muscle cells (unknown origin) assessed as increase in elastin production at 50 uM after 48 hrs by ELISA
# Outline: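 Primary aortic smooth muscle cells were serum-starved overnight in 1% FCS-DMEM, seeded at 25,000 cells/well and left to adhere overnight. They were then exposed for 48 h in 1% FCS-DMEM to compound in DMSO (final DMSO <1%). Cells were fixed in 4% paraformaldehyde, blocked with 2% BSA, then labelled with anti-elastin antibody (1:1000) and HRP secondary (1:50,000). The reaction was stopped with sulfuric acid and absorbance read. Negative control was DMSO; positive control was 1 mM minoxidil.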
# Rattus norvegicus [18] = species on record: Rattus norvegicus; test: Activation of ATP-sensitive potassium channel in Wistar rat thoracic aortic ring assessed as rightward shift; assay type: tissue-based; conditions: Aorta; outline: as §3
smiles,measurement,setting,value
COc1ccccc1C(=O)NC(=S)NC(C)C,Activity,Rattus norvegicus [1],90.9%
same,Activity,Homo sapiens [2],30%
same,EC50,Thoracic aorta [3],38.1 µM
same,Activity,Rattus norvegicus [4],105%
same,EC50,Thoracic aorta [5],28.1 µM
same,Activity,Homo sapiens [6],Dose-dependent effect
same,Activity,Homo sapiens [7],30%
same,EC50,Thoracic aorta [8],18.6 µM
same,Activity,Homo sapiens [9],inactive
same,EC50,Thoracic aorta [10],15.7 µM
CCOc1ccc(Cl)cc1S(=O)(=O)NC(=O)NC(C)C,EC50,Thoracic aorta [8],> 300 µM
CCOc1ccc(Cl)cc1S(=O)(=O)NC(=S)NCc1ccccc1,EC50,Thoracic aorta [8],> 300 µM
COc1ccc(Cl)cc1S(=O)(=O)NC(=O)NC1CCCCC1,pKa,[11],5.46
same,EC50,Thoracic aorta [8],> 300 µM
CCOc1ccc(Cl)cc1S(=O)(=O)NC(=O)Nc1ccccc1,EC50,Thoracic aorta [8],> 300 µM
CCOc1ccc(Cl)cc1S(=O)(=O)NC(=O)NC1CCCCC1,EC50,Thoracic aorta [8],> 300 µM
COc1ccccc1C(=O)NC(=O)Nc1ccccc1,EC50,Thoracic aorta [8],26.7 µM
COc1ccc(F)cc1S(=O)(=O)NC(=O)NC(C)C,pKa,[11],5.52
same,EC50,Thoracic aorta [8],> 300 µM
CC(C)NC(=O)NC(=O)c1ccccc1OCc1ccccc1,EC50,Thoracic aorta [8],26.8 µM
O=C(NC(=S)NCc1ccccc1)c1ccccc1OCc1ccccc1,EC50,Thoracic aorta [8],> 100 µM
COc1ccccc1C(=O)NC(=O)NC(C)C,EC50,Thoracic aorta [8],91.4 µM
COc1ccc(Cl)cc1S(=O)(=O)NC(=O)Nc1ccccc1,pKa,[11],4.5
same,EC50,Thoracic aorta [8],> 300 µM
COc1ccccc1C(=O)NC(=S)NCc1ccccc1,EC50,Thoracic aorta [8],47.2 µM
CCCOc1ccccc1C(=O)NC(=O)Nc1ccccc1,EC50,Thoracic aorta [8],59.6 µM
COc1ccc(Cl)cc1S(=O)(=O)NC(=S)NCc1ccccc1,EC50,Thoracic aorta [8],> 300 µM
CCNC(=O)NC(=O)c1ccccc1OCc1ccccc1,Activity,Rattus norvegicus [1],110%
same,EC50,Thoracic aorta [3],36.6 µM
same,Activity,Rattus norvegicus [4],113%
same,EC50,Thoracic aorta [5],38 µM
same,Activity,Homo sapiens [12],inactive
same,EC50,Thoracic aorta [8],16.7 µM
same,EC50,Thoracic aorta [10],17.2 µM
CCCOc1ccccc1C(=O)NC(=S)Nc1ccccc1,Activity,Rattus norvegicus [1],83.8%
same,EC50,Thoracic aorta [3],121 µM
same,Activity,Rattus norvegicus [4],44.9%
same,EC50,Thoracic aorta [5],64.9 µM
same,EC50,Thoracic aorta [8],16.5 µM
same,Activity,Rattus norvegicus [13],inactive
same,EC50,Thoracic aorta [10],12 µM
CCNC(=S)NS(=O)(=O)c1cc(Cl)ccc1OC,EC50,Thoracic aorta [8],> 300 µM
CCCCCNC(=O)NC(=O)c1ccccc1OCc1ccccc1,EC50,Thoracic aorta [8],17.3 µM
COc1ccccc1C(=O)NC(=O)NC1CCCCC1,EC50,Thoracic aorta [8],35.9 µM
CCCOc1ccccc1C(=O)NC(=O)NC1CCCCC1,EC50,Thoracic aorta [8],58.2 µM
CCOc1ccc(Cl)cc1S(=O)(=O)NC(=S)Nc1ccc(F)cc1,EC50,Thoracic aorta [8],> 300 µM
COc1ccc(F)cc1S(=O)(=O)NC(=S)NC(C)C,EC50,Thoracic aorta [8],> 300 µM
COc1ccc(Cl)cc1S(=O)(=O)NC(=O)Nc1ccc(F)cc1,EC50,Thoracic aorta [8],> 300 µM
COc1ccc(Cl)cc1C(=O)NCCc1ccc(S(=O)(=O)NC(=O)NC2CCCCC2)cc1,Activity,Rattus norvegicus [14],Active
CCOc1ccc(Cl)cc1S(=O)(=O)NC(=S)NC(C)C,EC50,Thoracic aorta [8],> 300 µM
COc1ccc(Cl)cc1S(=O)(=O)NC(=O)NC(C)C,pKa,[11],5.65
same,EC50,Thoracic aorta [8],> 300 µM
COc1ccccc1C(=O)NC(=S)Nc1ccccc1,EC50,Thoracic aorta [8],34.5 µM
O=C(NC(=O)c1ccccc1OCc1ccccc1)NC1CCCCC1,EC50,Thoracic aorta [8],33.8 µM
CCNC(=O)NC(=O)c1ccccc1OC,EC50,Thoracic aorta [8],> 100 µM
O=C(NCc1ccccc1)NC(=O)c1ccccc1OCc1ccccc1,EC50,Thoracic aorta [8],21.1 µM
CCNC(=S)NC(=O)c1ccccc1OC,Activity,Rattus norvegicus [1],94.1%
same,EC50,Thoracic aorta [3],57.1 µM
same,Activity,Rattus norvegicus [4],99.6%
same,EC50,Thoracic aorta [5],28.2 µM
same,EC50,Thoracic aorta [8],15.2 µM
same,Activity,Homo sapiens [15],inactive
same,EC50,Thoracic aorta [10],17.4 µM
CC1=Nc2ccc(Cl)cc2S(=O)(=O)N1 [DIAZOXIDE],Activity,Rattus norvegicus [1],70%
same,EC50,Thoracic aorta [3],> 300 µM
same,Activity,Rattus norvegicus [4],28.8%
same,Activity,Rattus norvegicus [16],Active
same,Activity,Homo sapiens [17],67%
CCC(C)NC(=O)NC(=O)c1ccccc1OC (stereo not given),EC50,Thoracic aorta [8],31.8 µM
COc1ccc(Cl)cc1S(=O)(=O)NC(=S)NC(C)C,pKa,[11],5.74
same,EC50,Thoracic aorta [8],> 300 µM
CCC(C)NC(=O)NC(=O)c1ccccc1OCc1ccccc1 (stereo not given),Activity,Rattus norvegicus [1],90.1%
same,Activity,Homo sapiens [2],30%
same,Activity,Rattus norvegicus [18],Dose-dependent effect
same,EC50,Thoracic aorta [3],45.6 µM
same,Activity,Rattus norvegicus [4],21.4%
same,EC50,Thoracic aorta [5],20.2 µM
same,Activity,Homo sapiens [6],Dose-dependent effect
same,Activity,Homo sapiens [7],30%
same,EC50,Thoracic aorta [8],12.2 µM
same,Activity,Rattus norvegicus [13],inactive
same,Activity,Homo sapiens [9],inactive
same,EC50,Thoracic aorta [10],15.3 µM
CCC(C)NC(=S)NC(=O)c1ccccc1OC (stereo not given),EC50,Thoracic aorta [8],36.6 µM
CCCOc1ccccc1C(=O)NC(=S)NCc1ccccc1,EC50,Thoracic aorta [8],71.1 µM
